Experimental findings from ChEMBL document CHEMBL3627681, “Synthesis and biological evaluation of 1,3-diaryl pyrazole derivatives as potential antibacterial and anti-inflammatory agents” (2015) are described below.

In brackets after ≈: the same amount, converted by molar mass. A value given as a limit tells only on which side of the number the result lay.

For test [1], the system named is Escherichia coli. The test can be described thus: Antibacterial activity against Escherichia coli KCTC 1924 after 24 hrs by two-fold serial dilution method. Type of test: functional. The conditions noted are these: KCTC 1924, 24 h. Summed up:
(§1)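 Broth microdilution in Mueller-Hinton broth over final concentrations of 64–0.5. Bacteria were grown to mid-log phase and diluted 1000-fold, then inoculated at 10⁵ CFU/mL. Compounds were dissolved in DMSO, with final DMSO at most 0.05%. Plates were incubated 24 h at 37 °C and growth read as absorbance at 650 nm. MIC is the concentration giving complete growth inhibition. Three independent runs.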

Test [2] concerns Staphylococcus aureus. The test can be described thus: Antibacterial activity against Staphylococcus aureus RN4220 after 24 hrs by two-fold serial dilution method. The conditions noted are these: RN4220, 24 h. It counts as functional. Summed up:
(§2)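 Broth microdilution in Mueller-Hinton broth. Bacteria grown to mid-log phase, diluted 1000-fold, and inoculated at 10⁵ CFU/mL. Test compounds in DMSO, final DMSO not above 0.05%, final concentrations 64-0.5 µg/mL. Incubation 24 h at 37 °C, growth read as absorbance at 650 nm. MIC taken as the lowest concentration giving complete growth inhibition. Run three times.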

The subject of test [3] is Escherichia coli. As to the kind of experiment: Ratio of gatifloxacin MIC to compound MIC for Escherichia coli CCARM 1356 after 24 hrs by two-fold serial dilution method. Type of test: functional.
The test system of the next test is Candida albicans. As to the kind of experiment: Antifungal activity against Candida albicans 7535 by two-fold serial dilution method. It counts as functional.
In test [4] the test system is Staphylococcus aureus. As to the kind of experiment: Antibacterial activity against methicillin-resistant Staphylococcus aureus CCARM 3506 after 24 hrs by two-fold serial dilution method. As to conditions: CCARM 3506, 24 h. It counts as functional. Summed up:
as §2

The test system of another test is Salmonella typhimurium. As to the kind of experiment: Antibacterial activity against Salmonella typhimurium 2421 after 24 hrs by two-fold serial dilution method. It counts as functional, Salmonella enterica subsp. enterica serovar Typhimurium. The conditions noted are these: Salmonella enterica, 2421, 24 h. In outline:
as §1

The subject of test [5] is Staphylococcus aureus. As to the kind of experiment: Ratio of gatifloxacin MIC to compound MIC for quinolone-resistant Staphylococcus aureus CCARM 3505 after 24 hrs by two-fold serial dilution method. It counts as functional.
Test [6] concerns Staphylococcus aureus. As to the kind of experiment: Ratio of moxifloxacin MIC to compound MIC for quinolone-resistant Staphylococcus aureus CCARM 3519 after 24 hrs by two-fold serial dilution method. It counts as functional.
The test system of test [7] is Pseudomonas aeruginosa. The test can be described thus: Antibacterial activity against Pseudomonas aeruginosa 2742 after 24 hrs by two-fold serial dilution method. It counts as functional. The conditions noted are these: Pseudomonas aeruginosa, 2742, 24 h. Summed up:
as §1

Test [8] concerns Staphylococcus aureus. The test can be described thus: Antibacterial activity against methicillin-resistant Staphylococcus aureus CCARM 3167 after 24 hrs by two-fold serial dilution method. As to conditions: CCARM 3167, 24 h. Type of test: functional. In outline:
as §2

Test [9] has as its system Staphylococcus aureus. As to the kind of experiment: Antibacterial activity against quinolone-resistant Staphylococcus aureus CCARM 3519 after 24 hrs by two-fold serial dilution method. Type of test: functional. As to conditions: CCARM 3519, 24 h. In outline: as §2
Test [10] concerns Staphylococcus aureus. As to the kind of experiment: Ratio of oxacillin MIC to compound MIC for methicillin-resistant Staphylococcus aureus CCARM 3506 after 24 hrs by two-fold serial dilution method. It counts as functional.
Another test concerns Streptococcus mutans. The test can be described thus: Antibacterial activity against Streptococcus mutans 3065 after 24 hrs by two-fold serial dilution method. As to conditions: Streptococcus mutans, 3065, 24 h. It counts as functional. In outline: as §1
The subject of the next test is Mus musculus. The test can be described thus: Antiinflammatory activity in mouse assessed as inhibition of xylene-induced ear edema at 50 mg/kg, ip administered 30 mins before xylene challenge relative to control. It counts as functional. In outline:
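Mice received compound freshly dissolved in DMSO, 50 mg/kg ip at 0.05 mL/20 g body weight; vehicle controls got DMSO alone. After 30 min, 20 µL xylene was applied to the right ear. After a further 30 min, 7 mm plugs were cut from treated and untreated ears and edema taken as their weight difference. Result is % edema reduction versus vehicle controls.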

Test [11] deals with Staphylococcus aureus. The test can be described thus: Antibacterial activity against Staphylococcus aureus 209 after 24 hrs by two-fold serial dilution method. As to conditions: Staphylococcus aureus, 209, 24 h. It counts as functional. In outline:
as §2

Test [12] deals with Pseudomonas aeruginosa. As to the kind of experiment: Antibacterial activity against Pseudomonas aeruginosa 2004 after 24 hrs by two-fold serial dilution method. It counts as functional. The conditions noted are these: Pseudomonas aeruginosa, 2004, 24 h. In outline: as §1
The test system of test [13] is Staphylococcus aureus. As to the kind of experiment: Antibacterial activity against Staphylococcus aureus 503 after 24 hrs by two-fold serial dilution method. Type of test: functional. The conditions noted are these: Staphylococcus aureus, 503, 24 h. Summed up: as §2
Test [14] deals with Staphylococcus aureus. As to the kind of experiment: Antibacterial activity against quinolone-resistant Staphylococcus aureus CCARM 3505 after 24 hrs by two-fold serial dilution method. It counts as functional. The conditions noted are these: CCARM 3505, 24 h. In outline:
as §2

For test [15], the system named is Escherichia coli. The test can be described thus: Antibacterial activity against Escherichia coli CCARM 1356 after 24 hrs by two-fold serial dilution method. Type of test: functional. As to conditions: CCARM 1356, 24 h. Summed up: as §1
For test [16], the system named is Escherichia coli. As to the kind of experiment: Ratio of moxifloxacin MIC to compound MIC for Escherichia coli CCARM 1356 after 24 hrs by two-fold serial dilution method. It counts as functional.
The subject of test [17] is Staphylococcus aureus. As to the kind of experiment: Ratio of moxifloxacin MIC to compound MIC for quinolone-resistant Staphylococcus aureus CCARM 3505 after 24 hrs by two-fold serial dilution method. It counts as functional.
Test [18] relates to Staphylococcus aureus. As to the kind of experiment: Ratio of gatifloxacin MIC to compound MIC for quinolone-resistant Staphylococcus aureus CCARM 3519 after 24 hrs by two-fold serial dilution method. Type of test: functional.

What is called MIC is the smallest concentration in the dilution series that meets the test's criterion for growth inhibition. Usually inhibition in vivo stands for the percentage by which the read-out fell short of the control. With `N=C(N)N/N=C/c1cn(-c2ccc([N+](=O)[O-])cc2[N+](=O)[O-])nc1-c1ccc(Br)cc1`, the MIC in the test on Escherichia coli [1] is 2 µg/mL (≈ 4.23 µM); in the test with Staphylococcus aureus [2], 2 µg/mL (≈ 4.23 µM); against Candida albicans, 1 µg/mL (≈ 2.11 µM); against Staphylococcus aureus [4], 1 µg/mL (≈ 2.11 µM); against Salmonella typhimurium, 4 µg/mL (≈ 8.45 µM); in the test on Pseudomonas aeruginosa [7] it was more than 64 µg/mL. The minimum inhibitory concentration (MIC) is 2 µg/mL (≈ 4.23 µM) in the test with Staphylococcus aureus [8]; 2 µg/mL (≈ 4.23 µM) against Staphylococcus aureus [9]; 2 µg/mL (≈ 4.23 µM) with Streptococcus mutans; 2 µg/mL (≈ 4.23 µM) against Staphylococcus aureus [11]; more than 64 µg/mL in the test with Pseudomonas aeruginosa [12]; 2 µg/mL (≈ 4.23 µM) against Staphylococcus aureus [13]. Further, the MIC amounted to 2 µg/mL (≈ 4.23 µM) with Staphylococcus aureus [14] and 4 µg/mL (≈ 8.45 µM) in the test with Escherichia coli [15]. The Ratio was determined as 4 in the test with Escherichia coli [3], 4 with Staphylococcus aureus [5], 2 with Staphylococcus aureus [6] and 64 in the test on Staphylococcus aureus [10]. Also, the inhibition in vivo at 50 mg/kg with Mus musculus was determined as 69.6%.

For `COc1cccc(-c2nn(-c3ccc([N+](=O)[O-])cc3[N+](=O)[O-])cc2/C=N/NC(=N)N)c1`, the MIC was 4 µg/mL (≈ 9.43 µM) with Escherichia coli [1]; 4 µg/mL (≈ 9.43 µM) in the test with Staphylococcus aureus [2]; 2 µg/mL (≈ 4.71 µM) with Candida albicans; 2 µg/mL (≈ 4.71 µM) against Staphylococcus aureus [4]; 8 µg/mL (≈ 18.9 µM) against Salmonella typhimurium; more than 64 µg/mL with Pseudomonas aeruginosa [7]. The minimum inhibitory concentration (MIC) with Staphylococcus aureus [8] is 4 µg/mL (≈ 9.43 µM); against Staphylococcus aureus [9] it was 4 µg/mL (≈ 9.43 µM); in the test with Streptococcus mutans, 8 µg/mL (≈ 18.9 µM); against Staphylococcus aureus [11], 4 µg/mL (≈ 9.43 µM); in the test on Pseudomonas aeruginosa [12], more than 64 µg/mL; in the test on Staphylococcus aureus [13], 4 µg/mL (≈ 9.43 µM). The MIC came to 4 µg/mL (≈ 9.43 µM) with Staphylococcus aureus [14] and 8 µg/mL (≈ 18.9 µM) against Escherichia coli [15]. Besides, the Ratio in the test on Escherichia coli [16] came out at 16. Further, in the test with Mus musculus, the inhibition in vivo at 50 mg/kg was 67.3%.

In the case of `N=C(N)N/N=C/c1cn(-c2ccc([N+](=O)[O-])cc2[N+](=O)[O-])nc1-c1ccc(Cl)cc1`, the minimal inhibitory concentration (MIC) against Escherichia coli [1] is 2 µg/mL (≈ 4.66 µM); in the test with Staphylococcus aureus [2] it was 2 µg/mL (≈ 4.66 µM); against Candida albicans, 2 µg/mL (≈ 4.66 µM); against Staphylococcus aureus [4], 2 µg/mL (≈ 4.66 µM); against Salmonella typhimurium it was 4 µg/mL (≈ 9.33 µM); against Pseudomonas aeruginosa [7], more than 64 µg/mL. The MIC against Staphylococcus aureus [8] was 2 µg/mL (≈ 4.66 µM); in the test with Staphylococcus aureus [9], 2 µg/mL (≈ 4.66 µM); against Streptococcus mutans, 4 µg/mL (≈ 9.33 µM); against Staphylococcus aureus [11], 2 µg/mL (≈ 4.66 µM); with Pseudomonas aeruginosa [12] it was more than 64 µg/mL; in the test on Staphylococcus aureus [13], 2 µg/mL (≈ 4.66 µM). In addition, the results for the MIC in the test with Staphylococcus aureus [14] and with Escherichia coli [15] were 2 µg/mL (≈ 4.66 µM) and 8 µg/mL (≈ 18.7 µM), respectively. Also, the Ratio in the test with Staphylococcus aureus [5] came out at 4; in the test with Staphylococcus aureus [6] it was 2; in the test on Escherichia coli [16], 16; with Staphylococcus aureus [17], 2; in the test with Staphylococcus aureus [18], 2. Moreover, the inhibition in vivo at 50 mg/kg in the test with Mus musculus came to 71.5%.

In the case of `N=C(N)N/N=C/c1cn(-c2ccc([N+](=O)[O-])cc2[N+](=O)[O-])nc1-c1ccc(F)cc1`, the MIC in the test with Escherichia coli [1] is 4 µg/mL (≈ 9.7 µM); against Staphylococcus aureus [2], 4 µg/mL (≈ 9.7 µM); against Candida albicans, 2 µg/mL (≈ 4.85 µM); with Staphylococcus aureus [4], 4 µg/mL (≈ 9.7 µM); with Salmonella typhimurium, 8 µg/mL (≈ 19.4 µM); with Pseudomonas aeruginosa [7] it was more than 64 µg/mL. Besides, the MIC with Staphylococcus aureus [8] was 4 µg/mL (≈ 9.7 µM); against Staphylococcus aureus [9], 4 µg/mL (≈ 9.7 µM); against Streptococcus mutans, 8 µg/mL (≈ 19.4 µM); against Staphylococcus aureus [11], 4 µg/mL (≈ 9.7 µM); with Pseudomonas aeruginosa [12], more than 64 µg/mL; in the test with Staphylococcus aureus [13] it was 4 µg/mL (≈ 9.7 µM). In addition, the MIC with Staphylococcus aureus [14] was 4 µg/mL (≈ 9.7 µM); with Escherichia coli [15] it was 8 µg/mL (≈ 19.4 µM). For the same molecule, in the test on Escherichia coli [16], the Ratio is recorded as 16. Also, the inhibition in vivo at 50 mg/kg in the test on Mus musculus is 61.9%.
